# This is a sample that favours compounds with a hit; in the whole collection about 2.3% have one here.
# TAAR1 antag: human TAAR1 antagonism. Q96RJ0. CHO RD-HGA16 TAAR1, Fluo-8 calcium fluorescence, antagonist. inhibition, % at 3 µM. 1.5% of 360,000 active;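 active = inhibition above a per-plate cutoff, the mean inhibition of test compounds on that plate plus 3 SD, cut at about 49% in these data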;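 also: 0% = DMSO plus EC80 beta-PEA response and 100% = DMSO alone without agonist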
#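 Test system: hTAAR1-expressing CHO RD-HGA16 cells, Gα16-coupled; Probe or stimulus: EC80 β-phenethylamine stimulus; Compound dosing: single nominal final test compound concentration of 3 µM; Timing: 140 s kinetic read after compound, 140 s after agonist; Signal: Fluo-8 calcium-sensitive fluorescence; Measure: % inhibition of agonist calcium response; Controls: DMSO and EC80 PEA controls.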
# V1aR counter: V1a receptor agonism, counter-screen for OXTR agonists. AID 2797. P37288. activation, % at 3 µM. 0.25% of 320,000 active. CHO-V1R cells, Fluo-8 calcium fluorescence, agonist mode; 0% DMSO, 100% 3 nM vasopressin;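 active = activation above the mean activation of all tested compounds plus 3 SD, per screening run, cut at about 20% in these data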;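 also: signal is peak over basal fluorescence ratio across a 100 second FLIPR read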
# Target sequence (P37288 whole entry, looked up): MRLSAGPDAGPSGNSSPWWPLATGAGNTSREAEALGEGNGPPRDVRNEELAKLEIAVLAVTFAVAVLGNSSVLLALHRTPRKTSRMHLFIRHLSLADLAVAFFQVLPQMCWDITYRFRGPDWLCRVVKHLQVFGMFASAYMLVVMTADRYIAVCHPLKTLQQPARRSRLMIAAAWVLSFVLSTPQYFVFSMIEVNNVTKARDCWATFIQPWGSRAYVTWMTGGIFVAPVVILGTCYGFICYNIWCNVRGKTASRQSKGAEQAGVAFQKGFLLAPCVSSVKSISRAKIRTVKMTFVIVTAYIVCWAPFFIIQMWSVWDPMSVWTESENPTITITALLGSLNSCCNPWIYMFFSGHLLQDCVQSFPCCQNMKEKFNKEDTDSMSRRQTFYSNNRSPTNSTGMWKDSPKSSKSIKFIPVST
# OXTR ag: human OXTR agonism; 0.32% of 320,000 active; P30559; activation, % at 3 µM; CHO-OTR cells, Fluo-8 calcium fluorescence; normalized: DMSO 0%, oxytocin 100%;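 active = activation above the mean of all tested compounds plus 3 SD, cutoff set per screening run, cut at about 20% in these data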;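 also: peak over basal fluorescence ratio from a 100 s FLIPR kinetic read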
# TAAR1 ag: human TAAR1 agonism; Q96RJ0; CHO RD-HGA16 TAAR1, Fluo-8 calcium fluorescence; vehicle wells 0%, saturating PEA agonist 100%; activation, % at 3 µM; AID 624467; 0.99% of 360,000 active;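 active = activation above the mean activation of all test compounds in the run plus 3 SD, cut at about 38% in these data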
#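 Assay system – CHO-derived RD-HGA16 cells with stable Gα16 and human TAAR1 · Compound dosing – one-point dosing at 3 µM (nominal) · Incubation – 17-24 h seeding, 75 min 37 °C dye, 30 min RT · Measured by – kinetic Fluo-8 calcium fluorescence · Control set – DMSO vehicle as 0%, PEA at EC100 as 100% · Repeats – single well for each compound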
# OXTR potentiate: potentiators of human oxytocin receptor; P30559; CHO-OTR cells, Fluo-8 calcium fluorescence, potentiator mode; 0% = oxytocin EC15, 100% = EC100; activation, % at 3 µM; 0.061% of 320,000 active;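 active = activation above that plate's cutoff, the mean activation of tested compounds plus 3 SD, cut at about 6.6% in these data, passing the limit was not always enough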;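 also: 100% uses oxytocin at 75 nM as the full agonist control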
#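 System: human OTR in CHO cells; Also added: sub-maximal oxytocin, roughly EC15; Timing: compound 6 min at room temperature before oxytocin, 100 s read; Technique: Fluo-8 intracellular calcium fluorescence, ex 470-495, em 515-575 nm; Controls: oxytocin EC15 low and EC100 high; Replication: singlicate.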
# TAAR1 ag conf: confirmation of human TAAR1 agonists. 82% of 2,400 active. shares compounds with TAAR1 ag. activation, % at 3 µM. CHO RD-HGA16 TAAR1, Fluo-8 calcium fluorescence; scaled: DMSO 0%, maximal phenethylamine 100%;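 active = activation above a cutoff set at the run's mean compound activation plus 3 SD, cut at about 39% in these data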
# Ga16 nonsel ag: nonselective agonist in parental cells, TAAR1 agonist counter-screen | shares compounds with TAAR1 ag | CHO-Ga16 parental, Fluo-8 calcium fluorescence; normalized to maximal ATP response, DMSO zero | activation, % at 3 µM | 50% of 2,400 active;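 active = activation above the run cutoff, the mean activation over all tested wells plus 3 SD, cut at about 12% in these data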;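 also: 0% = DMSO wells and 100% = maximal ATP response on the peak over basal ratio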
# TAAR1 desens: human TAAR1 agonist that also desensitizes the receptor | shares compounds with TAAR1 ag | CHO RD-HGA16 hTAAR1, Fluo-8 calcium, beta-PEA response inhibition | AID 651951 | 46% of 2,400 active | inhibition, % at 3 µM;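 active = inhibition above the run cutoff, the mean inhibition of all test compounds plus 3 SD, cut at about 49% in these data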;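 also: beta-PEA stimulus applied at its EC80; loss of beta-PEA calcium signal after compound pretreatment read as receptor desensitization; 0% = DMSO with beta-PEA at EC80 and 100% = DMSO alone without agonist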
# Ga16 antag count: nonselective Ga16 antagonist in TAAR1 agonist counter-screen. 39% of 2,400 active. shares compounds with TAAR1 ag. inhibition, % at 3 µM. CHO-Ga16 ATP-induced calcium, Fluo-8 fluorescence;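 active = inhibition above the plate's mean compound inhibition plus 3 SD, computed per plate, cut at about 22% in these data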;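 also: 0% = EC80 ATP with DMSO and 100% = DMSO wells without ATP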
# Starred values were filed as active, the others as inactive; x = no result given.
SMILES,TAAR1 antag,V1aR counter,OXTR ag,TAAR1 ag,OXTR potentiate,TAAR1 ag conf,Ga16 nonsel ag,TAAR1 desens,Ga16 antag count
O=C(Nc1ccccc1)N1c2ccccc2SC1c1ccco1 (configuration not stated),-24,x,x,2,x,x,x,x,x
CCCCCCCCN1C(=O)[C@@H](CC(=O)NCc2cccc(C(F)(F)F)c2)C[C@@]2(C(=O)OC)C1=C[C@H](C(C)(C)C)O[C@@H]2C,-30,x,x,0,x,x,x,x,x
CNCCc1ccccn1,58*,1,0,81*,0,92*,0,82*,4
COc1ccc(CNCCc2ccccc2)cc1OCC(N)=O,-3,-1,0,52*,-5,75*,1,22,-3
Cc1cccc(CC(C)NC(=O)c2cc(COc3ccc(F)cc3F)on2)n1 (configuration not stated),99*,5,2,88*,-3,9,5,14,7
COc1ncnc2c1ncn2CCCNCC(C)c1ccccc1 (configuration not stated),47,x,x,65*,x,81*,0,50*,4
CC(=O)C1CCC2C3CC(O)C4=CC(=O)CCC4(C)C3C(=O)CC12C (configuration not stated),10,x,x,0,x,x,x,x,x
CC(C)Nc1nc(NC(C)(C)C)nc(Oc2ccc(=O)n(-c3ccccc3)n2)n1,-16,12,2,70*,6,76*,54*,-1,1
CCOC(=O)C1C(=O)C=C(/C=C/c2ccc(N(C)C)cc2)CC1c1ccccc1 (configuration not stated),70*,45*,38*,79*,-16,69*,85*,85*,84*
CC(C)Cn1c(SCC(=O)N2CCc3ccccc3C2)nc2cc(Cl)ccc2c1=O,3,0,-2,0,-12,x,x,x,x
CS(=O)(=O)N(CC(=O)N1CCc2ccccc2C1)c1cccc(F)c1,-4,1,0,4,-4,x,x,x,x
Cc1c(C(=O)NCc2ccc([N+](=O)[O-])cc2)sc(=O)n1Cc1ccc2c(c1)OCO2,74*,x,x,104*,x,106*,63*,81*,49*
CCC(C)(C)c1ccc(OCCCC[n+]2ccc(C)cc2)c(C(C)(C)CC)c1,0,8,2,33,-13,x,x,x,x
CC1=CC2=NC(=O)/C(=C\c3cc(C)n(-c4cccc(Cl)c4)c3C)C(=N)N2O1,-6,0,-1,-2,-4,x,x,x,x
O=C(NCCc1ccccc1)C(c1ccncc1)N(C(=O)c1csnn1)C1CC1 (configuration not stated),49*,0,-1,83*,-19,91*,0,68*,1
Cc1ccc(C(=O)Nc2cccc(C(=O)NCc3ccccc3)c2)o1,17,1,1,2,-2,x,x,x,x
CN1CCN(C(=O)C[C@H]2CC[C@H]3[C@@H](COC[C@@H](O)CN3Cc3cccc(F)c3)O2)CC1,-25,x,x,2,x,x,x,x,x
C[C@@H]1CN([C@@H](C)CO)C(=O)c2cc(Br)cnc2O[C@@H]1CN(C)C(=O)c1ccc(F)cc1,5,x,x,0,x,x,x,x,x
Cn1cncc1C#Cc1ccc2cc(C(C)(C)O)oc(=O)c2c1,-5,0,2,8,0,x,x,x,x
COC(=O)c1cc(S(=O)(=O)N2CCCC(C)C2)c[nH]1 (configuration not stated),-8,1,0,2,-7,x,x,x,x

# Compound activity deposited in PubChem by The Scripps Research Institute Molecular Screening Center.
